Test results from ChEMBL document CHEMBL1129073, “Metabolically programmed polyamine analogue antidiarrheals” (J Med Chem, 1996).

Experiments:
[1] = Acute toxicity was assessed after ip administration of a single dose of 325 mg/kg to a group of 5 female CD-1 mice; type: organism-based; parameters: dose 325 mg/kg, route intraperitoneal; details: CD-1, mouse, in vivo
L1210 [2] = test: Ability to competitively inhibit radioligand spermidine transport in L1210 cells; type: functional, cell-based, Mus musculus
Summary of the method: (§1)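 Murine L1210 leukemia cells in RPMI-1640 with 10% FBS and 1 mM aminoguanidine. Pellets washed in cold medium containing 1 mM SPD, dissolved in NaOH, scintillation counted. Ki from Lineweaver–Burke plots; Km(SPD) 2.1 μM; mean of ≥3 experiments.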

L1210 [3] = test: Growth inhibitory activity of compound on L1210 cells after 96 hours; type: functional, cell-based; details: Mus musculus, L1210, 96 h
Summary of the method: (§2)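 Murine L1210 leukemia cells were kept in log-phase suspension in RPMI-1640 with 10% FBS, 2% HEPES-MOPS, 1 mM aminoguanidine and 1 mM L-glutamine at 37 °C under 5% CO₂. They were dosed at 0.5–1.0 × 10⁵ cells/mL with analogue in sterile water, 0.2 μm filtered. For the 96 h value, cells were reseeded at 48 h. Cells were counted electronically. IC50 is the concentration giving 50% of control growth, net of the inoculum.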

[4] = Effect of Chronic compound treatment on polyamine homeostasis in mouse liver (native[N+]) total dose of 100 mg/kg; type: ADME, organism-based; parameters: dose 100 mg/kg; details: in vivo
Summary of the method: (§3)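 Groups of three female CD-1 mice were given 20 mg/kg/day as a single daily ip injection for 5 days (total 100 mg/kg, 215.3 μmol/kg). Mice were sacrificed 24 h after the last dose. Liver and kidney perchloric acid extracts were dansylated and run on HPLC, quantified against calibration curves. [N+] equivalents = 2[diamine] + 3[triamine] + 4[tetraamine], in nequiv/g wet weight, ±SD.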

L1210 [5] = test: Growth inhibitory activity of compound on L1210 cells after 48 hours; type: functional, cell-based; details: Mus musculus, L1210, 48 h; summary of the method: as §2
[6] = Effect of Chronic compound treatment on polyamine homeostasis in mouse liver(total[N+]) total dose of 100 mg/kg; type: ADME, organism-based; parameters: dose 100 mg/kg; details: in vivo; summary of the method: as §3
[7] = Effect of Chronic compound treatment on polyamine homeostasis in mouse kidney (total[N+]) at total dose of 100 mg/kg; type: ADME, organism-based; parameters: dose 100 mg/kg; details: in vivo; summary of the method: as §3
[8] = Effect of Chronic compound treatment on polyamine homeostasis in mouse kidney (native[N+]) at total dose of 100 mg/kg; type: ADME, organism-based; parameters: dose 100 mg/kg; details: in vivo; summary of the method: as §3
L1210 [9] = test: In vitro inhibition of uptake [3H]-spermidine in L1210 (murine leukemia) cells.; type: functional, cell-based, Mus musculus
L1210 [10] = test: Ability to competitively inhibit uptake of radiolabeled spermidine in L1210 cells; type: functional, cell-based, Mus musculus; summary of the method: as §1
[11] = Effect of Chronic compound treatment on polyamine homeostasis in mouse liver (native[N+]) at total dose of 90 mg/kg; type: ADME, organism-based; parameters: dose 90 mg/kg; details: in vivo
Summary of the method: (§4)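 Groups of three female CD-1 mice were dosed at 15 mg/kg/day for 6 days (total 90 mg/kg, 208.3 μmol/kg). Mice were sacrificed 1 day after the final dose. Liver and kidney perchloric acid extracts were dansylated and analysed by HPLC against calibration standards. [N+] equivalents = 2[diamine] + 3[triamine] + 4[tetraamine], in nequiv/g wet weight, ±SD.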

[12] = Effect of Chronic compound treatment on polyamine homeostasis in mouse liver(total[N+]) at total dose of 90 mg/kg; type: ADME, organism-based; parameters: dose 90 mg/kg; details: in vivo; summary of the method: as §4
L1210 (Mus musculus) = test: Growth inhibitory activity of compound on L1210 cells after 96 hours; details: L1210, 96 h
[13] = Effect of Chronic compound treatment on polyamine homeostasis in mouse kidney (native[N+]) at total dose of 90 mg/kg; type: ADME, organism-based; parameters: dose 90 mg/kg; details: in vivo; summary of the method: as §4

SMILES: CCNCCCNCCCNCCCNCC [BIS(ETHYL)NORSPERMINE]
- LD50 [1]: 325 mg/kg

SMILES: CCNCCC(O)CNCCCCNCC(O)CCNCC (stereo unspecified)
- Ki (L1210 [2]): 1800 nM
- LD50 [1]: 325 mg/kg
- IC50 (L1210 [3]): 50 nM
- LD50 [4]: 6118 mg/kg
- IC50 (L1210 [5]): 600 nM
- LD50 [6]: 6706 mg/kg
- LD50 [7]: 5427 mg/kg
- LD50 [8]: 3251 mg/kg

SMILES: c1cc(CNCCCCNCc2ccncc2)ccn1
- Ki (L1210 [9]): > 500000 nM

SMILES: C(CCNCCC1CCNCC1)CNCCC1CCNCC1
- Ki (L1210 [9]): 18100 nM

SMILES: C(CNC1CCNCC1)CNC1CCNCC1
- Ki (L1210 [9]): 60500 nM

SMILES: c1cc(NCCCNc2ccncc2)ccn1
- Ki (L1210 [9]): > 500000 nM

SMILES: C(CCNCCCCNC12CC3CC(CC(C3)C1)C2)CNCCCCNC12CC3CC(CC(C3)C1)C2
- Ki (L1210 [10]): 2000 nM

SMILES: CCNCCCNC1CCC(NCCCNCC)CC1 (stereo unspecified)
- Ki (L1210 [9]): 7900 nM

SMILES: CCNCCCCNCCCCNCCCCNCC [DIETHYLHOMOSPERMINE]
- LD50 [1]: 325 mg/kg
- LD50 [11]: 5506 mg/kg
- LD50 [12]: 7806 mg/kg
- IC50 (L1210 (Mus musculus)): 50 nM
- LD50 [13]: 1560 mg/kg

SMILES: CCNCCCCNC1CCC(NCCCCNCC)CC1 (stereo unspecified)
- Ki (L1210 [9]): 3500 nM
